Experiments:
Assay type in all cases: functional, organism-based
Leishmania donovani = assay: Antileishmanial activity against Leishmania donovani promastigotes after 72 hrs by alamar blue assay
How it was run: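 L. donovani promastigote culture at 2 × 10^6 cells/mL was exposed to diluted compound in microplate wells and incubated at 26 °C for 72 h. Promastigote growth was read by Alamar blue. Pentamidine and amphotericin B were the reference drugs.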

Cryptococcus neoformans = assay: Antifungal activity against Cryptococcus neoformans ATCC 90113 by M27A2 method
Staphylococcus aureus [1] = assay: Antibacterial activity against methicillin-resistant Staphylococcus aureus ATCC 33591 by CLSI method
How it was run: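 Methicillin-resistant S. aureus ATCC 33591 tested by a modified CLSI (formerly NCCLS) susceptibility method. Ciprofloxacin was included as the control drug in each assay.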

Staphylococcus aureus [2] = assay: Antibacterial activity against Staphylococcus aureus ATCC 29213 by CLSI method

Row | Structure (SMILES) | IC50 (Leishmania donovani) | IC90 (Leishmania donovani) | IC50 (Cryptococcus neoformans) | MIC (Cryptococcus neoformans) | IC50 (Staphylococcus aureus [1]) | MIC (Staphylococcus aureus [1]) | IC50 (Staphylococcus aureus [2]) | MIC (Staphylococcus aureus [2])
1 | C=C1CC[C@@H]2C(C)(C)CCC[C@@]2(C)[C@@H]1CC/C(C)=C/C[n+]1cn(C)c2nc[nH]/c(=N\O)c21 | 29.3 µg/mL | 34 µg/mL | 5.94 µg/mL | 10 µg/mL | – | – | – | –
2 | CC1=CCC[C@@H]2[C@@](C)(CC/C(C)=C/C[n+]3cn(C)c4nc[nH]/c(=N/O)c43)[C@H](C)CC[C@@]12C [AGELOXIME B] | 28.5 µg/mL | 33.2 µg/mL | 4.96 µg/mL | 10 µg/mL | 9.2 µg/mL | 20 µg/mL | 7.21 µg/mL | 10 µg/mL

Reference: ChEMBL document CHEMBL2034895, “Antimicrobial metabolites from the Paracel Islands sponge Agelas mauritiana” (J Nat Prod, 2012)
